Source: ChEMBL document CHEMBL2346506, “Cytotoxicity and modulation of cancer-related signaling by (Z)- and (E)-3,4,3',5'-tetramethoxystilbene isolated from Eugenia rigida” (J Nat Prod, 2013)
Activity calls are given as the source filed them. The calls are words filed in the database; no cut-off is given here.

Experiments:
[1] = Inhibition of AP1 signaling pathway in human HeLa cells assessed as measured as lowest concentration required 50 to 60 % inhibition of PMA induced luciferase treated 30 mins before induction; type: cell-based
Method in brief: (§1)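 Reporter assay in cells transfected with pathway luciferase plasmids. Cells plated at 0.015 × 10⁶ per well in 10% FBS, switched after 24 h to DMEM with 1% FBS, then transfected. 24 h after transfection, compound (final 40, 60, 80 or 100 μM) was added, followed 30 min later by inducer (IL-6, TGF-β, wnt3a or PMA). Luciferase was read 4 or 6 h after induction (6 h for Notch, Wnt, Hedgehog). Value is the IC50 or the lowest concentration giving maximal 50–60% inhibition; two independent experiments.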

HL-60 [2] = test: Inhibition of PMA induced ROS generation in human HL60 cells assessed as inhibition of ROA mediated oxidation of DCFH; type: functional, cell-based
Method in brief: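 HL-60 cells (0.8 × 10⁶/mL) in RPMI-1640 with 10% FBS were pretreated 30 min with compound (0.4–100 μM). PMA (100 ng/mL) was then added for 30 min, followed by DCFH-DA (5 μg/mL) for 15 min. DCF fluorescence read at Ex 485 / Em 530 nm and compared with vehicle control. Trolox served as positive control.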

HL-60 [3] = test: Cytotoxicity against human HL60 cells assessed as growth inhibition measured after 48 hrs by XTT assay; type: functional, cell-based; conditions: HL-60, 48 h
BT-549 = test: Cytotoxicity against human BT549 cells assessed as growth inhibition measured at 100 uM after 48 hrs by Neutral Red dye assay
Vero = test: Cytotoxicity against african green monkey Vero cells assessed as growth inhibition measured at 100 uM after 48 hrs by […] assay; type: cell-based; conditions: chlorocebus sabaeus
[4] = Inhibition of NFkappaB signaling pathway in human HeLa cells assessed as inhibition of PMA induced luciferase at 100 uM treated 30 mins before induction; type: cell-based; method in brief: as §1
[5] = Inhibition of Wnt signaling pathway in human HeLa cells assessed as inhibition of Wnt3a induced luciferase treated 30 mins before induction; type: cell-based; method in brief: as §1
HeLa [6] = test: Cytotoxicity against human HeLa cells assessed as growth inhibition measured after 48 hrs by Neutral Red dye assay
KB = test: Cytotoxicity against human KB cells assessed as growth inhibition measured at 100 uM after 48 hrs by Neutral Red dye assay
[7] = target: T1, Nitric oxide synthase, inducible (Mus musculus) (UniProt P29477); test: Inhibition of iNOS in LPS-induced mouse RAW264.7 cells assessed as inhibition of […] up to 33.3 uM measured after 24 hrs; type: cell-based
T1 sequence (whole entry): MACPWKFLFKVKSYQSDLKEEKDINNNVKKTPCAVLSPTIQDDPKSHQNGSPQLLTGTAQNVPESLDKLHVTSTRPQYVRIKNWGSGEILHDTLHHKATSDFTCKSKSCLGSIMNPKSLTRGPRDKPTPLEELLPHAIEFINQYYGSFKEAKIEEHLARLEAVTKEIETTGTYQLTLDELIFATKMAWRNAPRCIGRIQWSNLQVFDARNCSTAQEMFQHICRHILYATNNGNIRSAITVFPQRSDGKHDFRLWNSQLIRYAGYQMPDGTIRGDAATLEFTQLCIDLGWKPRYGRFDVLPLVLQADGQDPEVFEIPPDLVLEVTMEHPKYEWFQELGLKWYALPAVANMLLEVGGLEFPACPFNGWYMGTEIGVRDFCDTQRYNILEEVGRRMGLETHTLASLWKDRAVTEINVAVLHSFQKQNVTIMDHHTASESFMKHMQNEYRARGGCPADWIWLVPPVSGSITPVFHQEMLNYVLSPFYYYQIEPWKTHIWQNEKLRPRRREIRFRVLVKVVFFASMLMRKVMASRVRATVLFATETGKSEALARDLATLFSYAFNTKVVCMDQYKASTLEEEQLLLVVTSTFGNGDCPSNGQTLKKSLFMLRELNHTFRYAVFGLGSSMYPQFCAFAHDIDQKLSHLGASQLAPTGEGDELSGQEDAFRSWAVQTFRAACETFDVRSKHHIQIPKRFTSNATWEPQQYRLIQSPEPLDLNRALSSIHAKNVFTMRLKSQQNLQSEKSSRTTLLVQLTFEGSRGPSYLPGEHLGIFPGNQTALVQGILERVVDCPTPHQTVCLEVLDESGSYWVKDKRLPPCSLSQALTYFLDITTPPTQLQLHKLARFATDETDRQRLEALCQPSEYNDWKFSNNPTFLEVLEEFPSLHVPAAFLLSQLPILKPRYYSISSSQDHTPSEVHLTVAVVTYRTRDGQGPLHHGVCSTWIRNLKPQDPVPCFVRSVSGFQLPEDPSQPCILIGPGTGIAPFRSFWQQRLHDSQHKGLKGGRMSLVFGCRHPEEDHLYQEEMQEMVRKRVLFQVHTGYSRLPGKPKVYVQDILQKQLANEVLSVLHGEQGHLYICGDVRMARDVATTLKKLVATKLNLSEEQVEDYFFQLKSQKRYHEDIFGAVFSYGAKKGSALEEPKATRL
Method in brief: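 RAW 264.7 macrophages seeded at 50 000 per well and grown 24 h. Compound added 30 min before LPS (5 μg/mL), then cells incubated a further 24 h. Nitrite in the supernatant measured with Griess reagent relative to vehicle control. Parthenolide served as positive control; cytotoxicity checked in parallel.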

[8] = Inhibition of NFkappaB signaling pathway in human HeLa cells assessed as inhibition of PMA induced luciferase treated 30 mins before induction; type: cell-based; method in brief: as §1
HeLa [9] = test: Inhibition of smad3/4 signaling pathway in human HeLa cells assessed as measured as lowest concentration required 50 to 60 % inhibition of TGF-beta induced luciferase treated 30 mins before induction; type: functional; method in brief: as §1
[10] = Inhibition of Notch signaling pathway in human HeLa cells assessed as inhibition of PMA induced luciferase at 100 uM treated 30 mins before induction; type: cell-based; method in brief: as §1
[11] = target: Myc proto-oncogene protein (Homo sapiens) (UniProt P01106); test: Inhibition of Myc signaling pathway in human HeLa cells assessed as inhibition of PMA induced luciferase at 100 uM treated 30 mins before induction; type: cell-based; method in brief: as §1
Sequence of Myc proto-oncogene protein (Homo sapiens) (P01106 whole entry): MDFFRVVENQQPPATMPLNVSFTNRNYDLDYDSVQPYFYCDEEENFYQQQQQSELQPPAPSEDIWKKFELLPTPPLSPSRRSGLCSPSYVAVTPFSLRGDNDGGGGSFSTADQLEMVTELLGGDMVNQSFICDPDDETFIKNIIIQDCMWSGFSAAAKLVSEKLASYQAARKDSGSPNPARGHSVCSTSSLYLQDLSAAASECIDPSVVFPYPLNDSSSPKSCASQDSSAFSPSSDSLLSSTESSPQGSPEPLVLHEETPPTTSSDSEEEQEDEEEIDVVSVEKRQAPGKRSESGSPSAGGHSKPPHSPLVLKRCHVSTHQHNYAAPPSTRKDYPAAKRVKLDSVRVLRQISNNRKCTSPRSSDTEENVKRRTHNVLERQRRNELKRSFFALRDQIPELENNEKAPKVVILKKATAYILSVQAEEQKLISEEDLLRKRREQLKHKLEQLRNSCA

[12] = Inhibition of Ets signaling pathway in human HeLa cells assessed as inhibition of PMA induced luciferase at 100 uM treated 30 mins before induction; type: cell-based; method in brief: as §1
[13] = Inhibition of E2F signaling pathway in human HeLa cells assessed as inhibition of PMA induced luciferase at 100 uM treated 30 mins before induction; type: cell-based; method in brief: as §1
HeLa [14] = test: Inhibition of Stat3 signaling pathway in human HeLa cells assessed as inhibition of IL-6 induced luciferase at 100 uM treated 30 mins before induction; type: functional; method in brief: as §1
HeLa [15] = test: Inhibition of smad3/4 signaling pathway in human HeLa cells assessed as inhibition of TGF-beta induced luciferase treated 30 mins before induction; type: functional, cell-based; method in brief: as §1
LLC-PK1 = test: Cytotoxicity against pig LLC-PK1 cells assessed as growth inhibition measured at 100 uM after 48 hrs by […] assay; type: cell-based, Sus scrofa; conditions: llc-pk1, 48 h
[16] = target: Forkhead box protein O1 (Homo sapiens) (UniProt Q12778); test: Inhibition of FoxO signaling pathway in human HeLa cells assessed as inhibition of luciferase at 100 uM […]; type: cell-based
Sequence of Forkhead box protein O1 (Homo sapiens) (Q12778 whole entry): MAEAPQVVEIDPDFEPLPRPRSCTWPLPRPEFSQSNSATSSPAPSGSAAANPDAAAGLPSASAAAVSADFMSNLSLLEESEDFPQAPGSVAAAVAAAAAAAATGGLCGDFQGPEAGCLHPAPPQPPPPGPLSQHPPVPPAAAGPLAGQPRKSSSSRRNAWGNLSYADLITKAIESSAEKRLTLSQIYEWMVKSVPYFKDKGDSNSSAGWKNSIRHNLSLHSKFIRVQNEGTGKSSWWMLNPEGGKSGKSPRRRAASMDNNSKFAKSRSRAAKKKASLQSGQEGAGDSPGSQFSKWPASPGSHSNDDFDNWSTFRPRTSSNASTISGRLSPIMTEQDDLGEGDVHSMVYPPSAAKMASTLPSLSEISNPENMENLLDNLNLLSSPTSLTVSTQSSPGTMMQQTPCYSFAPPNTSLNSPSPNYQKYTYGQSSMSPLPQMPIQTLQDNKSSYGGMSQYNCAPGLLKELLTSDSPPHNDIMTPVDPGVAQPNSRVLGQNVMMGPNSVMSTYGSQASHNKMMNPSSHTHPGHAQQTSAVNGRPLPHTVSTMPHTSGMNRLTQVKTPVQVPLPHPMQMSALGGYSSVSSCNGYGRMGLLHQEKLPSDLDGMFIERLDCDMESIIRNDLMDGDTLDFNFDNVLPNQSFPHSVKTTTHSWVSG

SK-MEL = test: Cytotoxicity against human SK-MEL cells assessed as growth inhibition measured after 48 hrs by Neutral Red dye assay
[17] = Inhibition of Hedgehog signaling pathway in human HeLa cells assessed as inhibition of PMA induced luciferase at 100 uM treated 30 mins before induction; type: cell-based; method in brief: as §1
[18] = Inhibition of AP1 signaling pathway in human HeLa cells assessed as inhibition of PMA induced luciferase treated 30 mins before induction; type: cell-based; method in brief: as §1
SK-OV-3 = test: Cytotoxicity against human SKOV3 cells assessed as growth inhibition measured at 100 uM after 48 hrs by […] assay; type: functional, cell-based
[19] = Inhibition of Wnt signaling pathway in human HeLa cells assessed as measured as lowest concentration required 50 to 60 % inhibition of Wnt3a induced luciferase treated 30 mins before induction; type: cell-based; method in brief: as §1

**Q.** Which MED [1] does the source give for COc1cc(/C=C/c2ccc(OC)c(OC)c2)cc(OC)c1 [(E)-3,4,3',5'-TETRAMETHOXYSTILBENE] here?
**A.** Its MED is 100 µM.

**Q.** And the IC50 (HL-60 [2])?
**A.** Its IC50 is 33.3 µM.

**Q.** What about the IC50 (HL-60 [3]) of the same molecule?
**A.** The IC50 was 33.3 µM.

**Q.** What about the “growth inhibition (GI)” value (BT-549) of the same molecule?
**A.** The value was “inactive”.

**Q.** And the “growth inhibition (GI)” value (Vero)?
**A.** The value was “Not Active”.

**Q.** And the inhibition [4]?
**A.** Its inhibition is less than 40%.

**Q.** And the IC50 [5]?
**A.** The IC50 was 80 µM.

**Q.** What about the IC50 (HeLa [6]) of the same molecule?
**A.** The IC50 was 8 µM.

**Q.** And the “growth inhibition (GI)” value (KB)?
**A.** Its value is “inactive”.

**Q.** What about the inhibition [7] of the same molecule?
**A.** Its inhibition is “inactive”.

**Q.** And the IC50 [8]?
**A.** Its IC50 is 90 µM.

**Q.** What about the MED (HeLa [9]) of the same molecule?
**A.** The MED was 77 µM.

**Q.** What about the inhibition [10] of the same molecule?
**A.** Its inhibition is less than 40%.

**Q.** What about the inhibition [11] of the same molecule?
**A.** The inhibition was less than 40%.

**Q.** What about the inhibition [12] of the same molecule?
**A.** Its inhibition is less than 40%.

**Q.** What about the inhibition [13] of the same molecule?
**A.** The inhibition was less than 40%.

**Q.** What about the inhibition at 100 µM (HeLa [14]) of the same molecule?
**A.** The inhibition at 100 µM was less than 40%.

**Q.** What about the IC50 (HeLa [15]) of the same molecule?
**A.** Its IC50 is 100 µM.

**Q.** What about the “growth inhibition (GI)” value (LLC-PK1) of the same molecule?
**A.** The value was “Not Active”.

**Q.** And the inhibition [16]?
**A.** Its inhibition is less than 40%.

**Q.** And the IC50 (SK-MEL)?
**A.** The IC50 was 60 µM.

**Q.** And the inhibition [17]?
**A.** The inhibition was less than 40%.

**Q.** And the IC50 [18]?
**A.** The IC50 was 80 µM.

**Q.** What about the “growth inhibition (GI)” value (SK-OV-3) of the same molecule?
**A.** Its value is “inactive”.

**Q.** And the MED [19]?
**A.** Its MED is 80 µM.
